Test results: ChEMBL document CHEMBL3102749, “Antiprotozoal activity of dicationic 3,5-diphenylisoxazoles, their prodrugs and aza-analogues” (Bioorg Med Chem, 2014)
Active and inactive are the calls of the source. No cut-off for these calls is given here.

Experiments:
[1] = test system: Trypanosoma brucei rhodesiense; test: Trypanocidal activity against bloodstream form of Trypanosoma brucei rhodesiense STIB900 infected in NMRI mouse assessed as mean survival days at 5 mg/kg, ip qd administered for 4 days; type: functional
Procedure, shortened: (§1)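 Mice infected with T. b. rhodesiense STIB900 (acute model) dosed once daily for 4 consecutive days, ip (diamidines) or oral (prodrugs). Cure means survival to 60 days post infection without parasitemia relapse. Mean survival days post infection are averaged over all mice, with cured mice counted as >60 days.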

[2] = test system: Trypanosoma brucei rhodesiense; test: Trypanocidal activity against bloodstream form of Trypanosoma brucei rhodesiense STIB900 infected in NMRI mouse assessed as mean parasitemia relapse day at 5 mg/kg, ip qd administered for 4 days; type: functional; conditions: route intraperitoneal
Procedure, shortened: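 Mice infected with STIB900 received 4 consecutive daily intraperitoneal doses, 4 mice per group. The secondary endpoint was mean relapse day post-infection, which separates weaker compounds; mice surviving 60 days without parasitemia relapse were scored as cured.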

[3] = test system: Trypanosoma brucei rhodesiense; test: Trypanocidal activity against bloodstream form of Trypanosoma brucei rhodesiense STIB900 infected in NMRI mouse assessed as decrease in parasitemia at 5 mg/kg, ip qd administered for 4 days measured once per week until 60 days by microscopic analysis; type: functional, organism-based; set-up: dose 5 mg/kg
Procedure, shortened: (§2)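 Mice infected with T. b. rhodesiense STIB900 received one dose daily for 4 consecutive days, 4 mice per group. Diamidines were given intraperitoneally and prodrugs orally. The primary endpoint was cures per group: a mouse counted as cured if it survived 60 days post-infection without parasitemia relapse.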

[4] = test system: Trypanosoma brucei rhodesiense; test: Trypanocidal activity against bloodstream form of Trypanosoma brucei rhodesiense STIB900 infected in NMRI mouse assessed as mean survival days at 20 mg/kg, ip qd administered for 4 days; type: functional; conditions: route intraperitoneal; procedure, shortened: as §1
[5] = test system: Trypanosoma brucei rhodesiense; test: Trypanocidal activity against bloodstream form of Trypanosoma brucei rhodesiense STIB900 infected in NMRI mouse assessed as decrease in parasitemia at 20 mg/kg, ip qd administered for 4 days measured once per week until 60 days by microscopic analysis; type: functional, organism-based; set-up: dose 20 mg/kg; procedure, shortened: as §2
[6] = Selectivity index, ratio of IC50 for rat L6 cells to IC50 for chloroquine/pyrimethamine-resistant Plasmodium falciparum K1 infected in human red blood cells; type: toxicity, cell-based; conditions: read-out: Ratio IC50
Procedure, shortened: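 Ratio of IC50 in L6 rat myoblast cytotoxicity assay to IC50 against P. falciparum K1; each IC50 is the mean of two independent assays.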

[7] = Selectivity index, ratio of IC50 for rat L6 cells to IC50 for Trypanosoma brucei rhodesiense STIB900; type: toxicity, cell-based; conditions: read-out: Ratio IC50
Procedure, shortened: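 Ratio of IC50 in L6 rat myoblast cytotoxicity assay to IC50 against T. b. rhodesiense STIB900; each IC50 is the mean of two independent assays.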

L6 = test: Cytotoxicity against rat L6 cells assessed as cell viability after 70 hrs by Alamar blue assay; type: cell-based; conditions: L6, 70 h
Plasmodium falciparum = test: Antiplasmodial activity against chloroquine/pyrimethamine-resistant Plasmodium falciparum K1 infected in human red blood cells assessed as [3H]-hypoxanthine incorporation incubated for 48 hrs prior to [3H]-hypoxanthine addition measured after 24 hrs by liquid scintillation counting analysis; type: functional, organism-based
[8] = test system: Trypanosoma brucei rhodesiense; test: Antitrypanosomal activity against Trypanosoma brucei rhodesiense STIB900 assessed as growth inhibition after 70 hrs by Alamar blue assay; type: functional, organism-based; conditions: STIB900, 70 h
[9] = test system: Trypanosoma brucei rhodesiense; test: Trypanocidal activity against bloodstream form of Trypanosoma brucei rhodesiense STIB900 infected in NMRI mouse assessed as mean survival days at 100 mg/kg, po qd administered for 4 days; type: functional; procedure, shortened: as §1
[10] = test system: Trypanosoma brucei rhodesiense; test: Trypanocidal activity against bloodstream form of Trypanosoma brucei rhodesiense STIB900 infected in NMRI mouse assessed as mean survival days at 25 mg/kg, po qd administered for 4 days; type: functional; procedure, shortened: as §1
[11] = test system: Trypanosoma brucei rhodesiense; test: Trypanocidal activity against bloodstream form of Trypanosoma brucei rhodesiense STIB900 infected in NMRI mouse assessed as decrease in parasitemia at 25 mg/kg, po qd administered for 4 days measured once per week until 60 days by microscopic analysis; type: functional, organism-based; set-up: dose 25 mg/kg; procedure, shortened: as §2

COc1ccc(C(=N)N)cc1-c1cc(-c2cc(C(=N)N)ccc2OC)on1.Cl.Cl
MSD ([1]; route intraperitoneal): >50 days | Time [2]: 26 days | Activity [3]: inactive

Cl.Cl.N=C(N)c1ccc(-c2cc(-c3cccc(C(=N)N)c3)no2)cc1
MSD [4]: >29.25 days | Activity [5]: inactive

COc1cc(C(=N)N)ccc1-c1cc(-c2ccc(C(=N)N)cc2)no1.Cl.Cl
MSD ([1]; route intraperitoneal): >48.75 days | MSD [4]: >50.25 days

Cl.Cl.N=C(N)c1cccc(-c2cc(-c3ccc(C(=N)N)cc3[N+](=O)[O-])on2)c1
MSD [1]: inactive | Time [2]: 12.25 days | Activity [3]: inactive

Cl.Cl.N=C(N)c1ccc(-c2cc(-c3ccc(C(=N)N)nc3)no2)cc1
Time [2]: 25.7 days | selectivity ratio [6]: 6330 | selectivity ratio [7]: 423 | IC50 (L6): 2490 nM | IC50 (Plasmodium falciparum): 0.4 nM | IC50 [8]: 5.9 nM

Cl.Cl.N/C(=N\O)c1ccc(-c2cc(-c3ccc(/C(N)=N/O)cc3)on2)cc1
MSD [9]: >40.5 days

COc1cc(C(=N)N)ccc1-c1cc(-c2cccc(C(=N)N)c2)no1.Cl.Cl
MSD [1]: inactive | Time [2]: 18 days | Activity [3]: inactive

COc1ccc(C(=N)N)cc1-c1cc(-c2ccc(C(=N)N)cc2)on1.Cl.Cl
MSD ([1]; route intraperitoneal): >60 days | MSD [4]: >60 days | Activity [5]: Active

Cl.Cl.N=C(N)c1ccc(-c2cc(-c3cccc(C(=N)N)c3)on2)cc1
MSD ([1]; route intraperitoneal): >49.25 days | MSD [4]: >51.25 days

Cl.Cl.N=C(N)c1cccc(-c2cc(-c3cccc(C(=N)N)c3)on2)c1
MSD ([1]; route intraperitoneal): 21.75 days | MSD [4]: >58 days | Activity [3]: inactive

CO/N=C(\N)c1ccc(-c2cc(-c3ccc(/C(N)=N/OC)cc3OC)on2)cc1.Cl.Cl
MSD [10]: 15.75 days | Activity [11]: inactive

Cl.Cl.Cl.N/C(=N\O)c1ccc(-c2cc(-c3ccc(/C(N)=N/O)cc3Cl)on2)cc1
MSD [10]: >36.5 days | Activity [11]: inactive

CO/N=C(\N)c1ccc(-c2cc(-c3cccc(/C(N)=N/OC)c3)on2)cc1.Cl.Cl
MSD [10]: 31.25 days | Activity [11]: inactive

COc1c(/C(N)=N/O)cccc1-c1cc(-c2cccc(/C(N)=N/O)c2OC)on1.Cl.Cl
MSD [10]: 6 days | Activity [11]: inactive

CO/N=C(\N)c1ccc(-c2cc(-c3cccc(/C(N)=N/OC)c3)no2)cc1.Cl.Cl
MSD [10]: 8 days | Activity [11]: inactive

Cl.Cl.Cl.N=C(N)c1ccc(-c2cc(-c3cc(C(=N)N)ccc3Cl)on2)cc1
MSD [1]: inactive | Time [2]: 8.75 days | Activity [3]: inactive

COc1cc(C(=N)N)ccc1-c1cc(-c2cccc(C(=N)N)c2)on1.Cl.Cl
MSD [1]: inactive | Time [2]: 36.25 days | Activity [3]: inactive

Cl.Cl.Cl.N/C(=N\O)c1cccc(-c2cc(-c3ccc(/C(N)=N/O)cc3Cl)on2)c1
MSD [10]: 8.5 days | Activity [11]: inactive

Cl.Cl.Cl.N=C(N)c1cccc(-c2cc(-c3ccc(C(=N)N)cc3Cl)on2)c1
MSD [1]: inactive | MSD [4]: >60 days | Time [2]: 16 days | Activity [5]: Active

Cl.Cl.N/C(=N\O)c1ccc(-c2cc(-c3cccc(/C(N)=N/O)c3)on2)cc1
MSD [9]: >43.5 days

Cl.Cl.N=C(N)c1ccc(-c2cc(-c3cccc(C(=N)N)c3)on2)nc1
MSD ([1]; route intraperitoneal): >60 days | Time [2]: 53 days | selectivity ratio [6]: 17400 | selectivity ratio [7]: 8900 | IC50 (L6): 121000 nM | IC50 (Plasmodium falciparum): 7 nM | IC50 [8]: 13.6 nM

Cl.Cl.N/C(=N\O)c1cccc(-c2cc(-c3cccc(/C(N)=N/O)c3)on2)c1
MSD [10]: 7.5 days | Activity [11]: inactive

CO/N=C(\N)c1ccc(-c2cc(-c3ccc(/C(N)=N/OC)cc3Cl)on2)cc1.Cl.Cl.Cl
MSD [10]: 39 days | Activity [11]: inactive

COc1ccc(C(=N)N)cc1-c1cc(-c2cccc(C(=N)N)c2)no1.Cl.Cl
MSD [1]: inactive | Time [2]: 22.3 days

COc1cc(/C(N)=N/O)ccc1-c1cc(-c2cccc(/C(N)=N/O)c2)on1.Cl.Cl
MSD [10]: 17.5 days | Activity [11]: inactive

Cl.Cl.N=C(N)c1cccc(-c2cc(-c3ccc(C(=N)N)cc3[N+](=O)[O-])no2)c1
MSD [1]: inactive | Time [2]: 13 days | Activity [3]: inactive

COc1cc(/C(N)=N/O)ccc1-c1cc(-c2ccc(/C(N)=N/O)cc2)no1.Cl.Cl
MSD [10]: 26.25 days | Activity [11]: inactive

Cl.Cl.N=C(N)c1ccc(-c2cc(-c3ccc(C(=N)N)nc3)on2)cn1
Time [2]: 24 days | selectivity ratio [6]: 6650 | selectivity ratio [7]: 398 | IC50 (L6): 2460 nM | IC50 (Plasmodium falciparum): 0.4 nM | IC50 [8]: 6.2 nM

Cl.Cl.N=C(N)c1ccc(-c2cc(-c3cc(C(=N)N)ccc3[N+](=O)[O-])no2)cc1
MSD ([1]; route intraperitoneal): 29.75 days | Time [2]: 17 days | Activity [3]: inactive

CO/N=C(\N)c1cccc(-c2cc(-c3ccc(/C(N)=N/OC)cc3Cl)on2)c1.Cl.Cl.Cl
MSD [10]: 14 days | Activity [11]: inactive

COc1ccc(/C(N)=N/O)cc1-c1cc(-c2ccc(/C(N)=N/O)cc2)on1.Cl.Cl
MSD [10]: 18.25 days | Activity [11]: inactive

COc1c(/C(N)=N/O)cccc1-c1cc(-c2ccc(/C(N)=N/O)cc2)no1.Cl.Cl
MSD [10]: 25.75 days | Activity [11]: inactive

Cl.Cl.Cl.N=C(N)c1ccc(-c2cc(-c3cc(C(=N)N)ccc3Cl)no2)cc1
MSD [1]: inactive | Time [2]: 7.75 days | Activity [3]: inactive

COc1ccc(C(=N)N)cc1-c1cc(-c2ccc(C(=N)N)cc2)no1.Cl.Cl
MSD ([1]; route intraperitoneal): >60 days | MSD [4]: >60 days | Activity [5]: Active

Cl.Cl.N=C(N)c1ccc(-c2cc(-c3cncc(C(=N)N)c3)no2)cc1
Time [2]: 15 days | selectivity ratio [6]: 1170 | selectivity ratio [7]: 270 | IC50 (L6): 4320 nM | IC50 (Plasmodium falciparum): 3.7 nM | IC50 [8]: 16 nM

Cl.Cl.N=C(N)c1ccc(-c2cc(-c3cc(C(=N)N)ccn3)no2)cc1
Time [2]: 15.5 days | Activity [3]: inactive | selectivity ratio [6]: 14200 | selectivity ratio [7]: 1350 | IC50 (L6): 71200 nM | IC50 (Plasmodium falciparum): 5 nM | IC50 [8]: 52.8 nM

Cl.Cl.N=C(N)c1cncc(-c2cc(-c3ccc(C(=N)N)nc3)on2)c1
Time [2]: 25.25 days | Activity [3]: inactive | selectivity ratio [6]: 1400 | selectivity ratio [7]: 206 | IC50 (L6): 4910 nM | IC50 (Plasmodium falciparum): 3.5 nM | IC50 [8]: 23.9 nM

Cl.N=C(N)c1cncc(-c2cc(-c3ccc(C(=N)N)nc3)no2)c1
MSD ([1]; route intraperitoneal): >60 days | Time [2]: 60 days | selectivity ratio [6]: 440 | selectivity ratio [7]: 111 | IC50 (L6): 2110 nM | IC50 (Plasmodium falciparum): 4.8 nM | IC50 [8]: 19.1 nM
